The format of series [1] is in vivo, Sprague-Dawley rats. The note with it: single-dose group (voriconazole 30 mg/kg); vonoprazan 10 mg/kg oral; rats.
The target in series [2] is vonoprazan metabolism in rat liver microsomes. In words: Inhibition of vonoprazan metabolism by voriconazole in rat liver microsomes. The format is in vitro ADME. Particulars: RLM; for mode of inhibition of vonoprazan metabolism: Lineweaver–Burk plot, Ki ≠ αKi. The essentials:
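Rat liver microsomes were prepared in-house and used at 0.44 mg/mL, with 1 mM NADPH in 100 mM potassium phosphate (pH 7.4) in a 200 µL volume. Test inhibitor was at 0, 1.5, 3, 6 and 12 μM and substrate at 5, 10, 20 and 40 μM. Incubation ran 50 min at 37°C, was stopped by −80°C cooling, then acetonitrile plus IS was added. Substrate was quantified by LC-MS/MS, with Lineweaver–Burk and secondary plots giving Ki and αKi.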

Setting [3] is: 0-12 μM voriconazole, 5-40 μM vonoprazan, Lineweaver–Burk secondary plot.

The term Ki denotes a measure of affinity in units of concentration, obtained from inhibition or displacement. Read a high Ki as a looser hold on the target.

SMILES strings stand for the structures.

As to `CNCc1cc(-c2ccccc2F)n(S(=O)(=O)c2cccnc2)c1` [Vonoprazan, vonoprazan], the “decrease of CLz/F compared with the control group” value in series [1] was found to be 2.7 fold.
With `C[C@@H](c1ncncc1F)[C@](O)(Cn1cncn1)c1ccc(F)cc1F` [Voriconazole, voriconazole], in series [2] (setting [3]), the Ki was 2690 nM and the αKi stood at 5.32 µM. Besides, the “mode of inhibition of vonoprazan metabolism” value in series [2] was “mixed inhibition”. Further, the “mode of inhibition of vonoprazan metabolism” value in series [2] (listed as voriconazole) is recorded as “mixed type”.
